Assay results published in ChEMBL document CHEMBL4819032, “Structure-based design of highly selective 2,4,5-trisubstituted pyrimidine CDK9 inhibitors as anti-cancer agents” (Eur J Med Chem, 2021).
Calls of active or inactive are those of the source. The calls are words filed in the database; no cut-off is given here.

Assays:
CDK9/cyclin T1 = CDK9/cyclin T1 (Homo sapiens, UniProt P50750); experiment: Inhibition of recombinant human full length CDK9/Cyclin T1 using KTFCGTPEYLAPEVRREPRILSEEEQEMFRDFDYIADWC as substrate incubated for 40 mins in presence of [gamma-33P]-ATP by scintillation counting method; format: protein-complex assay
Procedure, shortened: (§1)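 Radiometric kinase assay with ATP at each kinase's Km(app). IC50 values come from 10-point dose-response curves, and apparent Ki is calculated from IC50 and the kinase's Km(ATP).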

CDK2/Cyclin A2 = CDK2/Cyclin A2 (Homo sapiens, UniProt P24941); experiment: Inhibition of recombinant human full length CDK2/Cyclin A using histone H1 as substrate incubated for 40 mins in presence of [gamma-33P]-ATP by scintillation counting method; format: protein-complex assay
[1] = molecular target: Cyclin-dependent kinase 1/cyclin B1 (Homo sapiens, UniProt P06493); experiment: Inhibition of recombinant human full length CDK1/Cyclin B using histone H1 as substrate incubated for 40 mins in presence of [gamma-33P]-ATP by scintillation counting method; format: protein-complex assay; procedure, shortened: as §1
Homo sapiens = organism: Homo sapiens; experiment: Selectivity index, ratio of Ki for inhibition of recombinant human full length CDK9/Cyclin T1 to Ki for inhibition of recombinant human full length CDK7/Cyclin H
[2] = system: Aurora kinase A (Homo sapiens), O14965 [UNDEFINED MUTATION]; experiment: Inhibition of recombinant human full length Aurora-A I31F mutant using LRRASLG as substrate incubated for 40 mins by scintillation counting method
Procedure, shortened: (§2)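 The 60-kinase diversity panel was run as a radiometric assay with ATP at each kinase's Km(app). Compound was tested at one fixed concentration across all kinases.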

[3] = molecular target: Mitogen-activated protein kinase kinase kinase 9 (Homo sapiens) (UniProt P80192); experiment: Inhibition of recombinant human full length MLK1 (134 to 414 residues)using casein as substrate incubated for 40 mins by scintillation counting method; procedure, shortened: as §2
[4] = molecular target: Tyrosine-protein kinase Fyn (Homo sapiens) (UniProt P06241); experiment: Inhibition of recombinant human full length FYN using KVEKIGEGTYGVVYK as substrate incubated for 40 mins by scintillation counting method; procedure, shortened: as §2
HT-29 = experiment: Growth inhibition of human HT-29 cells after 48 hrs by MTT assay; format: functional
A2780 [5] = experiment: Growth inhibition of human A2780 cells after 48 hrs by MTT assay; format: functional
HeLa = experiment: Growth inhibition of human HeLa cells after 48 hrs by MTT assay; format: functional
MIA PaCa-2 = experiment: Growth inhibition of human MIA PaCa-2 cells after 48 hrs by MTT assay; format: functional
A2780 [6] = experiment: Induction of apoptosis in human A2780 cells assessed as necrotic cells at 0.5 uM after 24 hrs by Annexin V-FITC/PI staining based flow cytometric analysis (reference value: 3.6%); format: functional
Procedure, shortened: (§3)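 A2780 cells cultured 24 h in medium alone or with varying inhibitor concentrations, then stained with FITC-annexin V/PI per kit protocol and analysed by flow cytometry. Run in triplicate and repeated at least twice; significance by one-way ANOVA, p < 0.01.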

A2780 [7] = experiment: Induction of apoptosis in human A2780 cells assessed as viable cells at 1 uM after 24 hrs by Annexin V-FITC/PI staining based flow cytometric analysis (reference value: 92%); format: functional; settings: read-out: Activity; procedure, shortened: as §3
A2780 [8] = experiment: Induction of apoptosis in human A2780 cells assessed as viable cells at 2 uM after 24 hrs by Annexin V-FITC/PI staining based flow cytometric analysis (reference value: 92%); format: functional; settings: read-out: Activity; procedure, shortened: as §3
A2780 [9] = experiment: Induction of apoptosis in human A2780 cells assessed as late apoptotic cells at 2 uM after 24 hrs by Annexin V-FITC/PI staining based flow cytometric analysis (reference value: 2.8%); format: functional; procedure, shortened: as §3
A2780 [10] = experiment: Induction of apoptosis in human A2780 cells assessed as early apoptotic cells at 5 uM after 24 hrs by Annexin V-FITC/PI staining based flow cytometric analysis (reference value: 1.6%); format: functional; procedure, shortened: as §3
A2780 [11] = experiment: Induction of apoptosis in human A2780 cells assessed as late apoptotic cells at 5 uM after 24 hrs by Annexin V-FITC/PI staining based flow cytometric analysis (reference value: 2.8%); format: functional; procedure, shortened: as §3
A2780 [12] = experiment: Induction of apoptosis in human A2780 cells assessed as necrotic cells at 5 uM after 24 hrs by Annexin V-FITC/PI staining based flow cytometric analysis (reference value: 3.6%); format: functional; procedure, shortened: as §3
A2780 [13] = experiment: Induction of cell cycle arrest in human A2780 cells assessed as accumulation at pre-G1 phase at 0.5 uM after 24 hrs by propidium iodide staining based flow cytometric analysis (reference value: 1.2%); format: functional
A2780 [14] = experiment: Induction of cell cycle arrest in human A2780 cells assessed as accumulation at G2/M phase at 0.5 uM after 24 hrs by propidium iodide staining based flow cytometric analysis (reference value: 21.6%); format: functional
Procedure, shortened: (§4)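 4 × 10⁵ A2780 cells cultured 24 h in medium alone or with varying inhibitor concentrations, harvested into hypotonic fluorochrome solution (0.1% sodium citrate, 0.1% Triton X-100, propidium iodide, 100 ug/ml RNase A), and DNA content analysed by flow cytometry. Representative of three independent experiments.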

A2780 [15] = experiment: Induction of cell cycle arrest in human A2780 cells assessed as accumulation at S phase at 5 uM after 24 hrs by propidium iodide staining based flow cytometric analysis (reference value: 20%); format: functional; procedure, shortened: as §4
A2780 [16] = experiment: Induction of cell cycle arrest in human A2780 cells assessed as accumulation at pre-G1 phase after 24 hrs by propidium iodide staining based flow cytometric analysis; format: functional; settings: dose 0.5-5 µM; procedure, shortened: as §4
[17] = molecular target: Cyclin-dependent kinase 9 (Homo sapiens) (UniProt P50750); experiment: Inhibition of CDK9 in human A2780 cells assessed as reduction in RNAP2 phosphorylation at ser2 residues after 24 hrs by Western blot analysis; format: cell-based; settings: dose 0.5-5 µM
A2780 [18] = experiment: Induction of apoptosis in human A2780 cells assessed as reduction in Mcl-1 protein expression at 5 uM after 6 to 12 hrs by Western blot analysis; format: functional, cell-based; settings: time 6-12 hrs
Procedure, shortened: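 A2780 cells treated for 6 or 12 h, then lysates analysed by Western blotting.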

A2780 [19] = experiment: Induction of apoptosis in human A2780 cells assessed as reduction in Mcl-1 protein expression after 24 hrs by Western blot analysis; format: functional, cell-based; settings: dose 0.5-5 µM
Procedure, shortened: (§5)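 A2780 cells treated for 24 h over a concentration series, then lysates analysed by Western blotting.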

A2780 [20] = experiment: Induction of apoptosis in human A2780 cells assessed as reduction in XIAP protein expression after 24 hrs by Western blot analysis; format: functional, cell-based; settings: dose 0.5-5 µM; procedure, shortened: as §5
A2780 [21] = experiment: Induction of apoptosis in human A2780 cells assessed as increase in cleaved PARP protein expression at 0.5 to 5 uM after 24 hrs by Western blot analysis; format: functional, cell-based; settings: dose 0.5-5 µM; procedure, shortened: as §5
A2780 [22] = experiment: Induction of apoptosis in human A2780 cells assessed as increase in p53 protein expression at 0.5 to 5 uM after 24 hrs by Western blot analysis; format: functional, cell-based; settings: dose 0.5-5 µM; procedure, shortened: as §5
A2780 [23] = experiment: Induction of apoptosis in human A2780 cells assessed as increase in p21 protein expression at 0.5 to 5 uM after 24 hrs by Western blot analysis; format: functional, cell-based; settings: dose 0.5-5 µM; procedure, shortened: as §5
HCT-116 [24] = experiment: Induction of apoptosis in human HCT-116 cells assessed as reduction in Mcl-1 protein expression at 5 uM after 6 to 12 hrs by Western blot analysis; format: functional, cell-based; settings: time 6-12 hrs
HCT-116 [25] = experiment: Induction of apoptosis in human HCT-116 cells assessed as reduction in Mcl-1 protein expression after 24 hrs by Western blot analysis; format: functional, cell-based; settings: dose 0.5-5 µM

CDK9/cyclin T1, sequence (O60563 whole entry): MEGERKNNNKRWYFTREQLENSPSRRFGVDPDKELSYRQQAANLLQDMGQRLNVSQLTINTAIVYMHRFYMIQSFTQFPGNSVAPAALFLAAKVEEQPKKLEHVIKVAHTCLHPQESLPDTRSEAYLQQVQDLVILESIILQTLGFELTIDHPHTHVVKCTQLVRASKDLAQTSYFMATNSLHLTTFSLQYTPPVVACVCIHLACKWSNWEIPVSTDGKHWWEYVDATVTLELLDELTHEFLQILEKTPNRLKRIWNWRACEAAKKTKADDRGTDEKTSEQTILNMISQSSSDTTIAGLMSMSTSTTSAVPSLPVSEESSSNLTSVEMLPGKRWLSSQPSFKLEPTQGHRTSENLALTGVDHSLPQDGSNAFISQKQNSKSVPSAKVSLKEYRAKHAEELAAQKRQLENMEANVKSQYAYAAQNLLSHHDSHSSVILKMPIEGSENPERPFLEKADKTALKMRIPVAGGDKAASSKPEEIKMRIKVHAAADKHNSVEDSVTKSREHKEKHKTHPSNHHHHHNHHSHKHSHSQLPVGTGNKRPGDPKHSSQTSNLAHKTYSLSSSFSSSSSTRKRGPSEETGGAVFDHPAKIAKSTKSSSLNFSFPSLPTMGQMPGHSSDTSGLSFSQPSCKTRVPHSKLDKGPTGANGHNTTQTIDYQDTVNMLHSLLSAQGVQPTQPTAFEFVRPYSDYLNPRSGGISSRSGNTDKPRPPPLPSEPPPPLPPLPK
CDK9/cyclin T1, sequence (P50750 whole entry): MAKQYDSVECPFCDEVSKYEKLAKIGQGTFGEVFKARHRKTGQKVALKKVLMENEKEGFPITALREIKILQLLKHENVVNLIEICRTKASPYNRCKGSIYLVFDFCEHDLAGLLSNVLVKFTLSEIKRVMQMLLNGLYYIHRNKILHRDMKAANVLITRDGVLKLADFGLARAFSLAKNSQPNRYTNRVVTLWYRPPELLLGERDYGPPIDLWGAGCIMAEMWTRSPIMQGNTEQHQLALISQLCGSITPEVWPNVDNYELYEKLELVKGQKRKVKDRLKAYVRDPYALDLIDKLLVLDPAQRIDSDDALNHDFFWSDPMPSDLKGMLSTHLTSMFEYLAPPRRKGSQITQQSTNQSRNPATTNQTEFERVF
Cyclin-dependent kinase 9 (Homo sapiens), sequence (P50750 whole entry): as above
Mitogen-activated protein kinase kinase kinase 9 (Homo sapiens), sequence (P80192 whole entry, looked up, the tested form may be a part): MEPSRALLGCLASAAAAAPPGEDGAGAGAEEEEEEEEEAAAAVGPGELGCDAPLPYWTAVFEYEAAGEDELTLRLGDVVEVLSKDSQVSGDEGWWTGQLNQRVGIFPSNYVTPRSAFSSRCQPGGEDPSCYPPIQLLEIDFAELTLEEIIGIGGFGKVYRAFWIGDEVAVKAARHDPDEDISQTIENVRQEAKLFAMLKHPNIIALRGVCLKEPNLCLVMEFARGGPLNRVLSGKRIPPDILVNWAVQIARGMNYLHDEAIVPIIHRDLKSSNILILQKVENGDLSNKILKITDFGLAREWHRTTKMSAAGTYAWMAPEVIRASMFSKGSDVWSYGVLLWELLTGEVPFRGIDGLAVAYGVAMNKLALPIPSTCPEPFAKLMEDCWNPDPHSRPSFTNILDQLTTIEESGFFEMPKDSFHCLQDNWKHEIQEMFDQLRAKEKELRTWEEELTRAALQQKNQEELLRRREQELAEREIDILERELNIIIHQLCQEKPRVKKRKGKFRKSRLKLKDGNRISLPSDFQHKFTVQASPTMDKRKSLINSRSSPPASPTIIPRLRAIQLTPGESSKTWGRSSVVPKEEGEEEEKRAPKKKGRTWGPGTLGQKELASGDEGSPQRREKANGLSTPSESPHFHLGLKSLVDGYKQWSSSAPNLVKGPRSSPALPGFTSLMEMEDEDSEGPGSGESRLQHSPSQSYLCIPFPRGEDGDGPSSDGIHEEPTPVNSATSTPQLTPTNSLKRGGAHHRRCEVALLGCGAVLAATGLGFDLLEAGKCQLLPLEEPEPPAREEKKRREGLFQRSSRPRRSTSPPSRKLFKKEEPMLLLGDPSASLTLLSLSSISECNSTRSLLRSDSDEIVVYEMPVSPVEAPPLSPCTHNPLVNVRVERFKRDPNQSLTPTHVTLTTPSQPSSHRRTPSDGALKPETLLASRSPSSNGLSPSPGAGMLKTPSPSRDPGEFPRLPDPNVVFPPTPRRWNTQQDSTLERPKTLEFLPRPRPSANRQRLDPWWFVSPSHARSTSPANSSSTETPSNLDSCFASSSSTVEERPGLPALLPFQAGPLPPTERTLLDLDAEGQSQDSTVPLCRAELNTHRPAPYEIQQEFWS
Aurora kinase A (Homo sapiens), O14965 [UNDEFINED MUTATION], sequence (O14965 whole entry, looked up, stated change not applied): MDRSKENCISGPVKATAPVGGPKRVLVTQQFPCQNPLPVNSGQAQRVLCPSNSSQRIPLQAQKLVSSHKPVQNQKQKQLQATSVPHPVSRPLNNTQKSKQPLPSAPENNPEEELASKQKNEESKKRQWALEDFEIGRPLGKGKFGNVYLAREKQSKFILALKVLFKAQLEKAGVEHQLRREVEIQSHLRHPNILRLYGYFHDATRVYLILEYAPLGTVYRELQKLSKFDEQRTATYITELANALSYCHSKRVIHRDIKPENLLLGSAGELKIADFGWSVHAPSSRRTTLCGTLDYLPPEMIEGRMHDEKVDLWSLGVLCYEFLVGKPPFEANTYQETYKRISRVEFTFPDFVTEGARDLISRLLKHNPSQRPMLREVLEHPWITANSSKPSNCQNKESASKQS
Tyrosine-protein kinase Fyn (Homo sapiens), sequence (P06241 2-537 limits assumed): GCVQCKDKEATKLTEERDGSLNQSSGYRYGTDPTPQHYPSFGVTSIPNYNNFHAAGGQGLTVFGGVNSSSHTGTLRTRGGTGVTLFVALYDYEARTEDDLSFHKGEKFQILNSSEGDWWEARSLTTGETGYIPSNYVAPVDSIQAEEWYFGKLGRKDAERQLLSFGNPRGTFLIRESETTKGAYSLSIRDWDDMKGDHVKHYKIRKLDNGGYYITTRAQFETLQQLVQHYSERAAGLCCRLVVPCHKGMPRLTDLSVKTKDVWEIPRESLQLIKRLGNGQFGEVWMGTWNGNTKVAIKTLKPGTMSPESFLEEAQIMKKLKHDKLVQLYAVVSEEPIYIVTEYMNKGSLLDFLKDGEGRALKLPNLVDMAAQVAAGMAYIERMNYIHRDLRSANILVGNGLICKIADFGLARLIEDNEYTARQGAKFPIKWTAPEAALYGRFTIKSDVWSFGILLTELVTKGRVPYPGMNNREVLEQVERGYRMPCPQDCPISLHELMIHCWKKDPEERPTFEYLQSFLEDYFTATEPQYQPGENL
Cyclin-dependent kinase 1/cyclin B1, sequence (P06493 whole entry): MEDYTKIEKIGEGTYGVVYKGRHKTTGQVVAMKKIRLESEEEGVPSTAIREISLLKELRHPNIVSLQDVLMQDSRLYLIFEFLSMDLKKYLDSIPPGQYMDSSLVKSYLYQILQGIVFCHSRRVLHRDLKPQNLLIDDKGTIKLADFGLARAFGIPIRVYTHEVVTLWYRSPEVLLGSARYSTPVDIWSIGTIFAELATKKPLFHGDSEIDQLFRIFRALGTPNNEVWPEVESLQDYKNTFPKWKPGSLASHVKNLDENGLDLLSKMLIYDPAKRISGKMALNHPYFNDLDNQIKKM
Cyclin-dependent kinase 1/cyclin B1, sequence (P14635 whole entry, further chain): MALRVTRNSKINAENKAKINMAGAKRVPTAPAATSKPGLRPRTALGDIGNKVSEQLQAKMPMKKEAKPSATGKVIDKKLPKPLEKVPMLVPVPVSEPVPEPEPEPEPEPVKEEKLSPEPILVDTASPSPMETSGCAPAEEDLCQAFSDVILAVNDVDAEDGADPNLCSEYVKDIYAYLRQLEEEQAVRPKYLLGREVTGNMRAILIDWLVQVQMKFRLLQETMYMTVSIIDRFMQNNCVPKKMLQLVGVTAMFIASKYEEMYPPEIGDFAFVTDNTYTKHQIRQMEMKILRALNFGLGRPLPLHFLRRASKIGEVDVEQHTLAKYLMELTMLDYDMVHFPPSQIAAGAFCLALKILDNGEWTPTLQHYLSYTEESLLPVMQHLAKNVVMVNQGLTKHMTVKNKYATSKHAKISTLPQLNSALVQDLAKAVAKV

## CNc1nc(C)c(-c2nc(Nc3cccc(N4CCN5CCC4CC5)c3)ncc2C)s1
CDK9/cyclin T1
  Ki: 10 nM
CDK2/Cyclin A2
  Ki: 1250 nM
[1]
  Ki: 1170 nM
Homo sapiens
  Ratio Ki: > 50
[2]
  inhibition: Active
[3]
  inhibition: Active
[4]
  inhibition: Active
HT-29
  GI50: 2100 nM
A2780 [5]
  GI50: 640 nM
HeLa
  GI50: 800 nM
MIA PaCa-2
  GI50: 1070 nM
A2780 [6]
  Activity: 1.9%
A2780 [7]
  viability at 1 µM: 74.4%
A2780 [8]
  viability at 2 µM: 67.9%
A2780 [9]
  Activity: 15.5%
A2780 [10]
  Activity: 24.65%
A2780 [11]
  Activity: 47.2%
A2780 [12]
  Activity: 5.6%
A2780 [13]
  Activity: 2%
A2780 [14]
  Activity: 22.2%
A2780 [15]
  Activity: 10.8%
A2780 [16]
  Activity: Dose-Dependent Effect
[17]
  inhibition: Dose-Dependent Effect
A2780 [18]
  Activity: Active
A2780 [19]
  Activity: Dose-Dependent Effect
A2780 [20]
  Activity: Dose-Dependent Effect
A2780 [21]
  Activity: Active
A2780 [22]
  Activity: Active
A2780 [23]
  Activity: Active
HCT-116 [24]
  Activity: Active
HCT-116 [25]
  Activity: Dose-Dependent Effect
